Measured values pooled from the literature.
SLC6A2: Sodium-dependent noradrenaline transporter (SLC6A2, Homo sapiens, UniProt P23975)
CHEK2: Serine/threonine-protein kinase Chk2 (CHEK2, Homo sapiens, UniProt O96017)
MPO: Myeloperoxidase (MPO, Homo sapiens, UniProt P05164)

SMILES | target | test | system | conditions | endpoint | result
N#CC[C@@]12C[C@@H]1[C@@H](n1cnc3c(NCCCCCc4ccccc4)nc(I)nc31)[C@H](O)[C@@H]2O | SLC6A2 | ligand displacement, radioligand |  | 10 µM | inhibition | 4%
COc1ccc2oc(-c3ccc4nc(N)oc4c3)c/c(=N\c3ccccc3NC(=O)CCN)c2c1 | CHEK2 | binding |  | 1 µM | remaining binding | 76%
N#CC[C@@]12C[C@@H]1[C@@H](n1cnc3c(NCCCCCCc4ccccc4)nc(I)nc31)[C@H](O)[C@@H]2O | SLC6A2 | transporter uptake, inhibitor, radiometric | HEK293 | 10 µM | inhibition | 0%
CCCCC(=O)Nc1ccc(-c2ccc3ncn(CCC)c(=O)c3c2)cn1 | CHEK2 | binding, competition with immobilised ligand |  | 0.5 µM | remaining binding | 96%
NC/C(=C\F)COc1cccc(Cn2c(=S)[nH]c(=O)c3[nH]cnc32)c1 | MPO | enzyme activity, inhibitor, fluorescence |  | 3 µM | inhibition | 99.7%
CSc1nc(NCCC2CC2)c2ncn([C@H]3[C@H](O)[C@H](O)[C@@H]4C[C@@H]43)c2n1 | SLC6A2 | ligand displacement, radioligand |  | 10 µM | inhibition | 5%
Cc1cc(O)c(-c2ccc([C@@H](C)CN(C)C)cc2)c2c1[nH]c(=O)c1sccc12 | Peripheral plasma membrane protein CASK (CASK, Homo sapiens, UniProt O14936) | cell-free assay, inhibitor |  | 0.1 µM, lysate | inhibition | 3.12%
CC(C)OCCn1c(=S)[nH]c(=O)c2[nH]ccc21 | MPO | enzyme activity, inhibitor |  | 0.156 µM | remaining activity | 93.7%
C1=C/COCc2cc(ccc2OCCN2CCCC2)Nc2nccc(n2)-c2cccc(c2)COC/1 | Fibroblast growth factor receptor 1 (FGFR1, Homo sapiens, UniProt P11362) | binding |  | 0.1 µM | remaining binding | 88%
